Experimental data taken from ChEMBL document CHEMBL3286371, “wALADin benzimidazoles differentially modulate the function of porphobilinogen synthase orthologs” (J Med Chem, 2014).
Calls of active or inactive are those of the source. The calls are words filed in the database; no cut-off is given here.

Columns and labels:
[1] = target: Delta-aminolevulinic acid dehydratase (Pseudomonas aeruginosa (strain ATCC 15692 / PAO1 / 1C / PRS 101 / LMG12228)) (UniProt Q59643); test: Stimulation of Pseudomonas aeruginosa PAO1 recombinant PBGS using 5-ALA as substrate at 10 to 1000 uM at pH 8 in presence of 0.1 to 10000 uM MgCl2
[2] = target: T1, Delta-aminolevulinic acid dehydratase (Escherichia coli (strain K12)) (UniProt P0ACB2); test: Inhibition of Escherichia coli recombinant PBGS using 5-ALA as substrate at 50 to 200 uM at pH 7 to 8.5 by buffer scan assay in presence of KCl
T1 sequence (whole entry): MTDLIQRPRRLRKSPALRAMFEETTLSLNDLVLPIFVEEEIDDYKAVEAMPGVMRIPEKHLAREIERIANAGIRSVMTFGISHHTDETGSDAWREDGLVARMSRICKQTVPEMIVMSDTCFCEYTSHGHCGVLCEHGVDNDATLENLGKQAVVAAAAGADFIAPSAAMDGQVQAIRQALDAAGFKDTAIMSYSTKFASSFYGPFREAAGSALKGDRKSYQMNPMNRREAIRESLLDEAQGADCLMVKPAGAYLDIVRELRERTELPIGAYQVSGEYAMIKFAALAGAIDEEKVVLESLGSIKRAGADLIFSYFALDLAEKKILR

[3] = target: Delta-aminolevulinic acid dehydratase (Pseudomonas aeruginosa (strain ATCC 15692 / PAO1 / 1C / PRS 101 / LMG12228)) (UniProt Q59643); test: Stimulation of Pseudomonas aeruginosa PAO1 recombinant PBGS using 5 mM 5-ALA as substrate assessed as change in enzyme affinity for Mg2+ at 10 to 10000 uM at pH 8 by buffer scan assay in presence of MgCl2
How it was run: (§1)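 Mg2+ or substrate response curves recorded with and without wALADin1; VMAX, KM and Mg2+ affinity derived from the fits.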

[4] = target: T1, Delta-aminolevulinic acid dehydratase (Escherichia coli (strain K12)); test: Inhibition of Escherichia coli recombinant PBGS using 5-ALA as substrate at 50 to 200 uM at pH 7 to 8.5 by buffer scan assay
[5] = target: Delta-aminolevulinic acid dehydratase (Pseudomonas aeruginosa (strain ATCC 15692 / PAO1 / 1C / PRS 101 / LMG12228)) (UniProt Q59643); test: Stimulation of Pseudomonas aeruginosa PAO1 recombinant PBGS assessed as stabilization of octameric form at 250 uM at pH 7 to 8.5 by nondenaturing PAGE analysis in presence of Mg2+ and K+
[6] = target: Delta-aminolevulinic acid dehydratase (Yersinia enterocolitica W22703) (UniProt F4MUJ9); test: Stimulation of Yersinia enterocolitica recombinant PBGS expressed in Escherichia coli using 5-ALA as substrate at 10 to 1000 uM at pH 8 in presence of MgCl2 and KCl
[7] = target: Delta-aminolevulinic acid dehydratase (Pseudomonas aeruginosa (strain ATCC 15692 / PAO1 / 1C / PRS 101 / LMG12228)) (UniProt Q59643); test: Stimulation of Pseudomonas aeruginosa PAO1 recombinant PBGS using 5 mM 5-ALA as substrate at 50 to 200 uM at pH 8 by buffer scan assay in presence of KCl
[8] = target: Delta-aminolevulinic acid dehydratase (Pseudomonas aeruginosa (strain ATCC 15692 / PAO1 / 1C / PRS 101 / LMG12228)) (UniProt Q59643); test: Stimulation of Pseudomonas aeruginosa PAO1 recombinant PBGS using 5-ALA as substrate at 10 to 1000 uM at pH 8 in presence of MgCl2 and KCl
[9] = target: Delta-aminolevulinic acid dehydratase (Pseudomonas aeruginosa (strain ATCC 15692 / PAO1 / 1C / PRS 101 / LMG12228)) (UniProt Q59643); test: Stimulation of Pseudomonas aeruginosa PAO1 recombinant PBGS using 5 mM 5-ALA as substrate assessed as increase in Vmax at 10 to 10000 uM at pH 8 by buffer scan assay in presence of MgCl2; how it was run: as §1
[10] = target: Delta-aminolevulinic acid dehydratase (Pseudomonas aeruginosa (strain ATCC 15692 / PAO1 / 1C / PRS 101 / LMG12228)) (UniProt Q59643); test: Inhibition of Pseudomonas aeruginosa PAO1 recombinant PBGS using 0.2 mM 5-ALA as substrate at 50 to 200 uM at pH 7.5 in presence of KCl by buffer scan assay
[11] = target: T2, Delta-aminolevulinic acid dehydratase (Wolbachia sp. subsp. Brugia malayi (strain TRS)) (UniProt Q5GSR3); conditions: 25 to 2500 uM
T2 sequence (whole entry): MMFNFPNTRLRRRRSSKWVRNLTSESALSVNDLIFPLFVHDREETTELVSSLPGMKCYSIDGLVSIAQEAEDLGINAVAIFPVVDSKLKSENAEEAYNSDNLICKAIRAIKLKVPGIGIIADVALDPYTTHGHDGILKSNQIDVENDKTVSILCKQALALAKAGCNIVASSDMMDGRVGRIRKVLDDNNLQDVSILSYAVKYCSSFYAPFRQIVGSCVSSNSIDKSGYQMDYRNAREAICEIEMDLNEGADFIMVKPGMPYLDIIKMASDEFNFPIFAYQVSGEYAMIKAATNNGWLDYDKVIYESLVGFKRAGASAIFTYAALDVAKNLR

[12] = target: Delta-aminolevulinic acid dehydratase (Pseudomonas aeruginosa (strain ATCC 15692 / PAO1 / 1C / PRS 101 / LMG12228)) (UniProt Q59643); test: Stimulation of Pseudomonas aeruginosa PAO1 recombinant PBGS using 5 mM 5-ALA as substrate assessed as increase in Vmax at 50 to 200 uM at pH 8 by Michaelis-Menten plot analysis in presence of MgCl2; how it was run: as §1
[13] = target: T3, Delta-aminolevulinic acid dehydratase (Wolbachia sp. subsp. Brugia malayi (strain TRS), UniProt Q5GSR3); test: Inhibition of C-terminal His-tagged Wolbachia PBGS using 5-ALA as substrate
T3 sequence (Q5GSR3 whole entry): T2 sequence (whole entry)

[14] = target: Delta-aminolevulinic acid dehydratase (Pseudomonas aeruginosa (strain ATCC 15692 / PAO1 / 1C / PRS 101 / LMG12228)) (UniProt Q59643); test: Inhibition of Pseudomonas aeruginosa PAO1 recombinant PBGS assessed as inhibition of octamer-inducing effect of Mg2+ by nondenaturing PAGE analysis
How it was run: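 PaPBGS (3 μg) preincubated 20 min at 37 °C in assay buffer with 1 mM Mg2+, 100 mM K+ and wALADin1, no 5-ALA. Run on 7.5% nondenaturing PAGE at 4 °C for 15–20 h. Coomassie for oligomer state; in-gel activity with 500 μM 5-ALA stained with Ehrlich's reagent.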

[15] = target: Delta-aminolevulinic acid dehydratase (Pseudomonas aeruginosa (strain ATCC 15692 / PAO1 / 1C / PRS 101 / LMG12228)) (UniProt Q59643); test: Stimulation of Pseudomonas aeruginosa PAO1 recombinant PBGS
[16] = target: Delta-aminolevulinic acid dehydratase (Yersinia enterocolitica W22703) (UniProt F4MUJ9); test: Stimulation of Yersinia enterocolitica recombinant PBGS expressed in Escherichia coli using 5-ALA as substrate at 10 to 1000 uM at pH 8 in presence of 0.1 to 10000 uM MgCl2
Toxoplasma gondii = test: Stimulation of Toxoplasma gondii recombinant PBGS using 5-ALA as substrate relative to control
How it was run: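 Recombinant T. gondii PBGS (hemB in pET-21b, expressed in BL21 E. coli) at 250 nM subunit in 100 mM Tris-HCl pH 8.0, 1 mM MgCl2, 5 mM DTT, with 200 μM 5-ALA, 20 min at 36 °C. Porphobilinogen was read with Ehrlich's reagent, and turnover was kept at or below 30%.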

[17] = target: Delta-aminolevulinic acid dehydratase (Yersinia enterocolitica W22703) (UniProt F4MUJ9); test: Inhibition of Yersinia enterocolitica recombinant PBGS expressed in Escherichia coli using 5-ALA as substrate at 50 to 200 uM at pH 7 to 8.5 by buffer scan assay in presence of KCl

Chain of Delta-aminolevulinic acid dehydratase (Yersinia enterocolitica W22703) (F4MUJ9 as listed by the source): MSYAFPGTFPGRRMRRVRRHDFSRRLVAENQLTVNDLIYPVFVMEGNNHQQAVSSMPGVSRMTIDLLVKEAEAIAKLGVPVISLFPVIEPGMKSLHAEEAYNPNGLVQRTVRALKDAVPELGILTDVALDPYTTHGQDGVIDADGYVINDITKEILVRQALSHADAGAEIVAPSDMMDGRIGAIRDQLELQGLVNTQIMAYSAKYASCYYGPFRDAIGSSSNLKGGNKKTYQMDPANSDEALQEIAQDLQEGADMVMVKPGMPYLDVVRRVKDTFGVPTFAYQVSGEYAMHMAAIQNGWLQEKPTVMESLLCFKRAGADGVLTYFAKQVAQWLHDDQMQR
Chain of Delta-aminolevulinic acid dehydratase (Pseudomonas aeruginosa (strain ATCC 15692 / PAO1 / 1C / PRS 101 / LMG12228)) (Q59643 whole entry): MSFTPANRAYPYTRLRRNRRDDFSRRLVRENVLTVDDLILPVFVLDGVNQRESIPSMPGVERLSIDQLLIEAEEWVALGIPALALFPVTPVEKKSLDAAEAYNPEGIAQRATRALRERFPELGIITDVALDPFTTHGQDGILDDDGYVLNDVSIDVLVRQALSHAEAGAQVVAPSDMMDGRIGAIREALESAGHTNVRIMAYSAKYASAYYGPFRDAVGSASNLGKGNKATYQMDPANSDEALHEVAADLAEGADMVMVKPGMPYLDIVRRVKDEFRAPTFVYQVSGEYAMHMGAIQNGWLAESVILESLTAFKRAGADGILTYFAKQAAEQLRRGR

For `O=C(O)c1ccc2c(c1)nc(CCNC(=O)c1cccs1)n2Cc1cccc(C(F)(F)F)c1`, the Activity [1] was “Active”, the inhibition [2] was “Active” and the Activity [3] was “Active”. The inhibition [4] was “Active”, the Activity [5] was “Active” and the Activity [6] was “Active”. The Activity [7] was “Active”, the Activity [8] was “Active” and the Activity [9] was “Active”. The inhibition [10] was “Active”, the inhibition [11] was “inactive” and the Activity [12] was “Active”. The IC50 [13] was 11.1 µM, the inhibition [14] was “Dose-dependent effect” and the Activity [15] was 20%. The Activity [16] was “Active”, the Smax (Toxoplasma gondii) was 128% and the inhibition [17] was “Active”.
